For series [1], the system named is Pseudomonas aeruginosa. In words: Antibacterial activity against extended spectrum beta-lactamase IMP-4 producing multidrug resistant Pseudomonas aeruginosa clinical isolates after 18 hrs by broth microdilution method. It counts as functional.
Series [2] relates to Plasma. The experiment in a line: Fraction unbound in human plasma at 10 uM after 4 hrs by LC-MS/MS based rapid equilibrium dialysis method. It counts as ADME, cell-free. An outline of the steps:
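Human plasma spiked at 10 μM was dialysed against buffer in a rapid equilibrium dialysis device for 4 h at 37 °C under 5% CO2 (n = 4). Both sides were quantified by LC–MS/MS. Fraction unbound was taken as the buffer concentration divided by the total plasma-side concentration.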
A general note: In equilibrium dialysis only unbound substance equilibrates across the membrane.

The nature of series [3]: Drug degradation in human plasma at 10 uM after 4 hrs by LC-MS/MS analysis. It counts as ADME, cell-free. The note with it: read-out: Drug degradation. The gist of the method:
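Human plasma containing compound (10 μM, n = 4) was incubated for 4 h at 37 °C under 5% CO2. Concentrations at T0 and at 4 h were measured by LC–MS/MS, and degradation was expressed as a percentage relative to the T0 average.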

Series [4] concerns Klebsiella pneumoniae. In words: Antibacterial activity against extended spectrum beta-lactamase KPC-2 producing multidrug resistant Klebsiella pneumoniae clinical isolates after 18 hrs by broth microdilution method. The format is functional. (In broth dilution the organism is exposed to a series of concentrations in liquid medium.)
In series [5] the test system is Acinetobacter baumannii. The experiment in a line: Antibacterial activity against extended spectrum beta-lactamase OXA-23 producing multidrug resistant Acinetobacter baumannii clinical isolates after 18 hrs by broth microdilution method. It counts as functional.
In series [6] the test system is Escherichia coli. In words: Antibacterial activity against extended spectrum beta-lactamases producing Escherichia coli clinical isolates after 18 hrs by broth microdilution method. It counts as functional.
Where [7] appears, read: Klebsiella pneumoniae, 18 h, read-out: MIC.

In brackets after ≈: the same amount, converted by molar mass. Some results are limits rather than exact numbers.

The term MIC denotes the least concentration at which growth counts as inhibited. Regarding `CNC(=O)C(O/N=C(\C(=O)N[C@@H]1C(=O)N(OS(=O)(=O)O)C1(C)C)c1csc(N)n1)c1cc(=O)c(O)cn1O` (some centres not stated), the MIC in series [1] is 4 µg/mL (≈ 6.95 µM); in series [4] (setting [7]), 0.25 to 2 µg/mL (≈ 0.434 to 3.48 µM); in series [5], 0.25 to 1 µg/mL (≈ 0.434 to 1.74 µM); in series [6], 0.06 to 4 µg/mL (≈ 0.104 to 6.95 µM). This molecule also came in with a Fu in series [2] of 69%. Further, the metabolised at 4 h, 10 µM in series [3] is 36%.

For `CC(C)[C@@H](O/N=C(\C(=O)N[C@@H]1C(=O)N(OS(=O)(=O)O)C1(C)C)c1nsc(N)n1)c1cc(=O)c(O)cn1O`, the MIC fell in the range of 1 to 4 µg/mL (≈ 1.78 to 7.12 µM) in series [1], 0.5 to 2 µg/mL (≈ 0.89 to 3.56 µM) in series [4] (setting [7]), 0.5 to 64 µg/mL (≈ 0.89 to 114 µM) in series [5] and 0.5 to 8 µg/mL (≈ 0.89 to 14.2 µM) in series [6].

For `CSC[C@H](O/N=C(\C(=O)N[C@@H]1C(=O)N(OS(=O)(=O)O)C1(C)C)c1csc(N)n1)c1cc(=O)c(O)cn1O`, the MIC in series [1] was 0.5 to 2 µg/mL (≈ 0.864 to 3.46 µM); in series [4], >0.06 to 64 µg/mL; in series [5], 0.5 to 4 µg/mL (≈ 0.864 to 6.91 µM). Further, in series [2], the Fu is 29%. In series [3], the metabolised at 4 h, 10 µM is 39%.

On to `CC(C)SCC(O/N=C(\C(=O)N[C@@H]1C(=O)N(OS(=O)(=O)O)C1(C)C)c1csc(N)n1)c1cc(=O)c(O)cn1O` (some centres not stated), for which the minimum inhibitory concentration (MIC) in series [1] lay within 0.25 to 4 µg/mL (≈ 0.412 to 6.59 µM); in series [4] (setting [7]) it was 0.06 to 1 µg/mL (≈ 0.0989 to 1.65 µM); in series [5], 0.25 to 2 µg/mL (≈ 0.412 to 3.3 µM). Also, the Fu in series [2] came to 21%. In addition, in series [3], the metabolised at 4 h, 10 µM was determined as 34%.

Consider `CO/N=C(\C(=O)N[C@@H]1C(=O)N2C(C(=O)[O-])=CCS[C@H]12)c1csc(N)n1.[Na+]` [CEFTIZOXIME SODIUM], for which the MIC in series [1] was > 64 µg/mL; in series [4] (setting [7]), 32 to 64 µg/mL; in series [5], 32 to 64 µg/mL; in series [6] it was 0.5 to 2 µg/mL.

Consider `CC(C)[C@H](O/N=C(\C(=O)N[C@@H]1C(=O)N(OS(=O)(=O)O)C1(C)C)c1nc(N)sc1Cl)c1cc(=O)c(O)cn1O`, for which the MIC in series [1] was 0.06 to 1 µg/mL (≈ 0.101 to 1.68 µM); in series [4] (setting [7]) it was 0.25 to 0.5 µg/mL (≈ 0.42 to 0.84 µM); in series [5], 0.5 to 1 µg/mL (≈ 0.84 to 1.68 µM); in series [6], 0.06 to 1 µg/mL (≈ 0.101 to 1.68 µM). This molecule also displayed a Fu in series [2] of 23%. Besides, the metabolised at 4 h, 10 µM in series [3] stood at 33%.

For the molecule `CC(C)[C@H](O/N=C(\C(=O)N[C@@H]1C(=O)N(OS(=O)(=O)O)C1(C)C)c1nsc(N)n1)c1cc(=O)c(O)cn1O`, the MIC in series [1] was 1 to 2 µg/mL (≈ 1.78 to 3.56 µM); in series [4] (setting [7]), 1 to 4 µg/mL (≈ 1.78 to 7.12 µM); in series [5], 1 to 4 µg/mL (≈ 1.78 to 7.12 µM); in series [6], 0.5 to 2 µg/mL (≈ 0.89 to 3.56 µM). Besides, the Fu in series [2] stood at 27%. For the same molecule, in series [3], the metabolised at 4 h, 10 µM came to 16%.

In the case of `CC(C)[C@@H](O/N=C(\C(=O)N[C@@H]1C(=O)N(OS(=O)(=O)O)C1(C)C)c1nc(N)sc1Cl)c1cc(=O)c(O)cn1O`, the MIC fell in the range of 0.5 to 4 µg/mL (≈ 0.84 to 6.72 µM) in series [1], 0.5 to 2 µg/mL (≈ 0.84 to 3.36 µM) in series [4] (setting [7]), 0.25 to 64 µg/mL (≈ 0.42 to 108 µM) in series [5] and 0.125 to 1 µg/mL (≈ 0.21 to 1.68 µM) in series [6].

For `CC(O/N=C(\C(=O)N[C@@H]1C(=O)N(OS(=O)(=O)O)C1(C)C)c1csc(N)n1)c1cc(=O)c(O)cn1O` (some centres not stated), the minimal inhibitory concentration (MIC) in series [1] lay in the range of 0.25 to 8 µg/mL (≈ 0.469 to 15 µM); in series [4] it was 0.03 to 64 µg/mL; in series [5] it was 0.5 to 64 µg/mL (≈ 0.939 to 120 µM); in series [6], 0.06 to 0.25 µg/mL (≈ 0.113 to 0.469 µM). This molecule also yielded a Fu in series [2] of 41%. In series [3], the metabolised at 4 h, 10 µM is 24%.

For `COC(=O)C(O/N=C(\C(=O)N[C@@H]1C(=O)N(OS(=O)(=O)O)C1(C)C)c1csc(N)n1)c1cc(=O)c(O)cn1O` (some centres not stated), the MIC in series [1] was 1 to 4 µg/mL (≈ 1.73 to 6.94 µM); in series [4] (setting [7]), 0.25 to 2 µg/mL (≈ 0.434 to 3.47 µM); in series [5] it was 0.5 to 1 µg/mL (≈ 0.867 to 1.73 µM); in series [6], 0.25 to 1 µg/mL (≈ 0.434 to 1.73 µM). Further, the Fu in series [2] is 61%. Moreover, the metabolised at 4 h, 10 µM in series [3] is 66%.

In the case of `CC(C)C(O/N=C(\C(=O)N[C@@H]1C(=O)N(OS(=O)(=O)O)C1(C)C)c1nsc(N)n1)c1cc(=O)c(O)cn1O` (some centres not stated), the MIC in series [1] fell in the range of 0.5 to 32 µg/mL (≈ 0.89 to 57 µM); in series [4] (setting [7]), 0.06 to 1 µg/mL (≈ 0.107 to 1.78 µM); in series [5], 0.5 to 4 µg/mL (≈ 0.89 to 7.12 µM); in series [6], 0.06 to 2 µg/mL (≈ 0.107 to 3.56 µM). The molecule further came in with a Fu in series [2] of 28%. The metabolised at 4 h, 10 µM in series [3] was determined as 11%.

Consider `CC1(C)[C@H](NC(=O)/C(=N\OCc2ccn(O)c(=O)c2)c2csc(N)n2)C(=O)N1OS(=O)(=O)O`, for which the MIC in series [1] is 64 µg/mL (≈ 127 µM); in series [4] (setting [7]) it was 4 to 64 µg/mL (≈ 7.96 to 127 µM); in series [5], 4 to 64 µg/mL (≈ 7.96 to 127 µM); in series [6] it was 0.25 to 4 µg/mL (≈ 0.498 to 7.96 µM).

In the case of `CC(O/N=C(\C(=O)N[C@@H]1C(=O)N(OS(=O)(=O)O)C1(C)C)c1nc(N)sc1Cl)c1cc(=O)c(O)cn1O` (some centres not stated), the MIC was 0.5 to 4 µg/mL (≈ 0.882 to 7.06 µM) in series [1], 0.06 to 1 µg/mL (≈ 0.106 to 1.76 µM) in series [4] (setting [7]) and 0.25 to 2 µg/mL (≈ 0.441 to 3.53 µM) in series [5]. Further, in series [2], the Fu was 20%. Further, the metabolised at 4 h, 10 µM in series [3] was 20%.

For the molecule `CC(=O)N(O)CCO/N=C(\C(=O)N[C@@H]1C(=O)N(OS(=O)(=O)O)C1(C)C)c1csc(N)n1`, the MIC in series [1] is ≥ 64 µg/mL; in series [4] (setting [7]) it was 32 to 64 µg/mL (≈ 66.6 to 133 µM); in series [5], 16 to 64 µg/mL (≈ 33.3 to 133 µM); in series [6] it was 4 to 32 µg/mL (≈ 8.32 to 66.6 µM).

Turning to `CC1(C)[C@H](NC(=O)/C(=N\OC(CO)c2cc(=O)c(O)cn2O)c2csc(N)n2)C(=O)N1OS(=O)(=O)O` (some centres not stated), the minimum inhibitory concentration (MIC) in series [1] fell in the range of 0.25 to 16 µg/mL (≈ 0.456 to 29.2 µM); in series [4] (setting [7]), 0.25 to 64 µg/mL (≈ 0.456 to 117 µM); in series [5], 0.5 to 2 µg/mL (≈ 0.912 to 3.65 µM); in series [6], 0.06 to 4 µg/mL (≈ 0.109 to 7.29 µM). In series [2], this molecule returned a Fu of 59%. For the same molecule, in series [3], the metabolised at 4 h, 10 µM worked out at 50%.

These data come from ChEMBL document CHEMBL4007487, “Discovery of Novel Pyridone-Conjugated Monosulfactams as Potent and Broad-Spectrum Antibiotics for Multidrug-Resistant Gram-Negative Infections” (J Med Chem, 2017).
